# Values joined by “and” are separate entries in the source; they are usually repeats but may differ in a detail not shown here. Equal values may be shown once.
# System: Fibroblast
# Experiment: Multiplex assay against human fibroblast
# Assay type: toxicity, cell-based
# Procedure, shortened: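 Tubulin, mitochondrial-mass and membrane-permeability phenotypes are per cents of healthy-nucleus cells. Cells were gated by CellPathfinder machine learning into Hoechst high-intensity objects or normal cells, normal cells into healthy, pyknosed or fragmented nuclei, and pyknosed cells into mitotic or apoptotic. Before that, live cells stained at seeding with Hoechst33342, BioTracker Green Microtubule Cytoskeleton Dye, MitoTracker Red and Annexin V Alexa Fluor 680 were imaged on a CQ1 microscope at 37°C and 5% CO2 after compound addition.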
# [1] = 12 h, 1 µM, compound concentration 1 uM, replicate 1
# [2] = 12 h, 1 µM, compound concentration 1 uM, replicate 2
# [3] = 12 h, 10 µM, compound concentration 10 uM, replicate 1
# [4] = 12 h, 10 µM, compound concentration 10 uM, replicate 2
# [5] = 24 h, 1 µM, compound concentration 1 uM, replicate 1
# [6] = 24 h, 1 µM, compound concentration 1 uM, replicate 2
# [7] = 24 h, 10 µM, compound concentration 10 uM, replicate 1
# [8] = 24 h, 10 µM, compound concentration 10 uM, replicate 2
compound,measurement,setting,value
CC[C@@]1(O)C(=O)OCc2c1cc1n(c2=O)Cc2cc3ccccc3nc2-1 [CAMPTOTHECIN],Population Apoptotic (%),[1],68% and 80%
same,Population Fragmented Nuclei (%),[1],42% and 41% and 43%
same,Population Healthy Nuclei (%),[1],49% and 43% and 37%
same,Population Membrane Permeable-Phenotype (%),[1],10% and 7% and 5%
same,Population Mitochondria Different-Phenotype (%),[1],3% and 9% and 7%
same,Population Mitotic Cells (%),[1],31% and 20% and 19%
same,Population Normal (%),[1],84% and 52% and 47%
same,Population Pyknosed Nuclei (%),[1],8% and 15% and 19%
same,Total Cell Count,[1],256 and 440 and 382
same,Population Fragmented Nuclei (%),[2],64% and 80%
same,Population Healthy Nuclei (%),[2],32% and 19% and 34%
same,Population Hoechst High Intensity Objects (%),[2],37% and 59% and 67%
same,Population Membrane Permeable-Phenotype (%),[2],15% and 16% and 6%
same,Population Mitochondria Different-Phenotype (%),[2],10% and 12% and 30%
same,Population Normal (%),[2],62% and 40% and 32%
same,Population Pyknosed Nuclei (%),[2],3% and 0% and 1%
same,Population Tubulin-Different-Phenotype (%),[2],21% and 28% and 24%
same,Population Apoptotic (%),[3],87%
same,Population Fragmented Nuclei (%),[3],34%
same,Population Healthy Nuclei (%),[3],43%
same,Population Hoechst High Intensity Objects (%),[3],27%
same,Population Membrane Permeable-Phenotype (%),[3],3%
same,Population Mitochondria Different-Phenotype (%),[3],11%
same,Population Mitotic Cells (%),[3],12%
same,Population Normal (%),[3],72%
same,Population Pyknosed Nuclei (%),[3],21%
same,Population Tubulin-Different-Phenotype (%),[3],9%
same,Total Cell Count,[3],198
same,Population Apoptotic (%),[4],50%
same,Population Fragmented Nuclei (%),[4],65%
same,Population Healthy Nuclei (%),[4],30%
same,Population Hoechst High Intensity Objects (%),[4],41%
same,Population Membrane Permeable-Phenotype (%),[4],7%
same,Population Mitochondria Different-Phenotype (%),[4],7%
same,Population Mitotic Cells (%),[4],50%
same,Population Normal (%),[4],58%
same,Population Pyknosed Nuclei (%),[4],4%
same,Population Tubulin-Different-Phenotype (%),[4],7%
same,Total Cell Count,[4],74
same,Population Apoptotic (%),[5],78% and 72% and 90%
same,Population Fragmented Nuclei (%),[5],39% and 40% and 34%
same,Population Healthy Nuclei (%),[5],48% and 43% and 55%
same,Population Membrane Permeable-Phenotype (%),[5],10% and 4% and 6%
same,Population Mitochondria Different-Phenotype (%),[5],7% and 15% and 8%
same,Population Mitotic Cells (%),[5],21% and 27% and 9%
same,Population Normal (%),[5],54% and 49% and 89%
same,Population Pyknosed Nuclei (%),[5],12% and 16% and 10%
same,Population Tubulin-Different-Phenotype (%),[5],16% and 11% and 12%
same,Total Cell Count,[5],414 and 405 and 222
same,Population Fragmented Nuclei (%),[6],57% and 80% and 66%
same,Population Healthy Nuclei (%),[6],40% and 18% and 32%
same,Population Hoechst High Intensity Objects (%),[6],44% and 56% and 68%
same,Population Membrane Permeable-Phenotype (%),[6],15% and 16% and 0%
same,Population Mitochondria Different-Phenotype (%),[6],25% and 16% and 28%
same,Population Normal (%),[6],55% and 43% and 31%
same,Population Pyknosed Nuclei (%),[6],2% and 1%
same,Population Tubulin-Different-Phenotype (%),[6],20% and 29% and 36%
same,Population Apoptotic (%),[7],85%
same,Population Fragmented Nuclei (%),[7],34%
same,Population Healthy Nuclei (%),[7],45%
same,Population Hoechst High Intensity Objects (%),[7],28%
same,Population Membrane Permeable-Phenotype (%),[7],6%
same,Population Mitochondria Different-Phenotype (%),[7],9%
same,Population Mitotic Cells (%),[7],14%
same,Population Normal (%),[7],71%
same,Population Pyknosed Nuclei (%),[7],19%
same,Population Tubulin-Different-Phenotype (%),[7],7%
same,Total Cell Count,[7],201
same,Population Apoptotic (%),[8],100%
same,Population Fragmented Nuclei (%),[8],65%
same,Population Healthy Nuclei (%),[8],31%
same,Population Hoechst High Intensity Objects (%),[8],42%
same,Population Membrane Permeable-Phenotype (%),[8],0%
same,Population Mitochondria Different-Phenotype (%),[8],0%
same,Population Mitotic Cells (%),[8],0%
same,Population Normal (%),[8],57%
same,Population Pyknosed Nuclei (%),[8],2%
same,Total Cell Count,[8],77
